Measured values reported in ChEMBL document CHEMBL1123183, “Synthesis and antiviral properties of 5-(2-substituted vinyl)-6-aza-2'-deoxyuridines” (1986).
Converted amounts (≈) assume the structure as drawn.

Legend:
Type in all cases: functional
Settings in all cases: Chlorocebus sabaeus, read-out: ID50 (the source's name)
Vero [1] = test: In vitro antiviral activity against HSV-1(strain HFEM) in Vero cells
In short: (§1)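 Plaque reduction in confluent Vero monolayers infected with 30-40 PFU of HSV-1 (strain HFEM) or HSV-2 (strain 196), then 1 h at 37 °C. Overlay of maintenance medium with 0.75% carboxymethylcellulose and a range of compound concentrations, then 2 days at 37 °C. Cells fixed and stained, plaques counted. ID50 is the concentration giving 50% plaque inhibition.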

Vero [2] = test: In vitro antiviral activity against HSV-2(strain 196) in Vero cells; in short: as §1
Vero [3] = test: Cytotoxicity was measured by determining the incorporation of [methyl-3H]thymidine into DNA of Vero cells
In short: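 Subconfluent Vero monolayers overlaid with maintenance medium holding 1 μCi/mL [methyl-3H]thymidine plus a range of nucleoside concentrations. Incubated 18 h at 37 °C. DNA synthesis read as label in acid-precipitable material. ID50 is the concentration giving 50% reduction of thymidine incorporation.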

Structure (SMILES)	IC50 (Vero [1])	IC50 (Vero [2])	IC50 (Vero [3])
O=c1[nH]c(=O)n(C2C[C@@H](O)[C@@H](CO)O2)nc1-c1ccoc1 (stereo partly drawn)	42 µg/mL (≈ 142 µM)	39 µg/mL (≈ 132 µM)	45 µg/mL (≈ 152 µM)
O=c1[nH]c(=O)n(C2C[C@@H](O)[C@@H](CO)O2)nc1C=C(Br)Br (stereo partly drawn)	100 µg/mL (≈ 242 µM)	100 µg/mL (≈ 242 µM)	> 500 µg/mL
COC(=O)/C=C/c1nn(C2C[C@@H](O)[C@@H](CO)O2)c(=O)[nH]c1=O (stereo partly drawn)	> 500 µg/mL	–	> 500 µg/mL
O=c1[nH]c(=O)n(C2C[C@@H](O)[C@@H](CO)O2)nc1CC(F)(F)F (stereo partly drawn)	> 250 µg/mL	> 250 µg/mL	> 500 µg/mL
CS/C=C/c1nn(C2C[C@@H](O)[C@@H](CO)O2)c(=O)[nH]c1=O (stereo partly drawn)	> 250 µg/mL	> 250 µg/mL	420 µg/mL (≈ 1390 µM)
O=C(O)/C=C/c1nn(C2C[C@@H](O)[C@@H](CO)O2)c(=O)[nH]c1=O (stereo partly drawn)	> 250 µg/mL	–	> 500 µg/mL
O=c1[nH]c(=O)n(C2C[C@@H](O)[C@@H](CO)O2)nc1/C=C/Cl (stereo partly drawn)	20 µg/mL (≈ 69 µM)	215 µg/mL (≈ 742 µM)	> 500 µg/mL
O=c1[nH]c(=O)n(C2C[C@@H](O)[C@@H](CO)O2)nc1/C=C/Br (stereo partly drawn)	8 µg/mL (≈ 23.9 µM)	190 µg/mL (≈ 569 µM)	355 µg/mL (≈ 1060 µM)
O=Cc1nn(C2C[C@@H](O)[C@@H](CO)O2)c(=O)[nH]c1=O (stereo partly drawn)	> 500 µg/mL	–	180 µg/mL (≈ 700 µM)
COC(F)(F)Cc1nn(C2C[C@@H](O)[C@@H](CO)O2)c(=O)[nH]c1=O (stereo partly drawn)	82 µg/mL (≈ 254 µM)	> 250 µg/mL	> 500 µg/mL
O=c1[nH]c(=O)n(C2C[C@@H](O)[C@@H](CO)O2)nc1/C=C(\F)Br (stereo partly drawn)	> 250 µg/mL	> 250 µg/mL	> 500 µg/mL
O=c1[nH]c(=O)n([C@H]2C[C@H](O)[C@@H](CO)O2)cc1/C=C/Br [BRIVUDINE]	0.015 µg/mL (≈ 0.045 µM)	1.6 µg/mL (≈ 4.8 µM)	50 µg/mL (≈ 150 µM)
